Active and inactive are the calls of the source. The calls are words filed in the database; no cut-off is given here.

This is an account of results in ChEMBL document CHEMBL3045704, “Biflavonoids isolated from Selaginella lepidophylla inhibit photosynthesis in spinach chloroplasts” (J Agric Food Chem, 2008).

The test system of assay [1] is Spinacia oleracea. Description: Increase in chlorophyll a fluorescence in freshly lysed Spinacia oleracea (spinach) leaves chloroplasts at 10 uM.
Assay [2] has as its system Spinacia oleracea. Kind of assay: Inhibition of thylakoid membrane bound Magnesium-transporting Mg2+ ATPase in Spinacia oleracea (spinach) leaves chloroplasts assessed as enzyme activity at 3 mM. Also on record: scale not given: the % may be the effect or the level left. The method, boiled down:
(§1)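 Chloroplasts were ground in 350 mM sorbitol, 5 mM ascorbate and 20 mM MES pH 6.5, centrifuged 3000g for 60 s, washed, and resuspended in 35 mM HEPES pH 7.6. Light-triggered thylakoid-bound Mg2+-ATPase was assayed via released Pi (Sumner method), expressed as µM P/mg Chl/h and as % of control. Tested at 100–300 µM, or NH4Cl at 1–6 mM.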

In assay [3] the test system is Spinacia oleracea. Kind of assay: Inhibition of thylakoid membrane bound Magnesium-transporting Mg2+ ATPase in Spinacia oleracea (spinach) leaves chloroplasts assessed as enzyme activity at 6 mM. On the set-up: scale not given: the % may be the effect or the level left. The method, boiled down: as §1
The test system of assay [4] is Spinacia oleracea. Kind of assay: Inhibition of thylakoid membrane bound Magnesium-transporting Mg2+ ATPase in Spinacia oleracea (spinach) leaves chloroplasts assessed as enzyme activity at 1 mM. On the set-up: scale not given: the % may be the effect or the level left. In short, it runs like this: as §1
Assay [5] concerns the target T1, Photosystem I iron-sulfur center (Spinacia oleracea) (UniProt P10098).
T1 sequence (whole entry): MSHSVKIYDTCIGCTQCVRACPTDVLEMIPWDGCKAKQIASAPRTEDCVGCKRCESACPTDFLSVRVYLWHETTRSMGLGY
Description: Inhibition of photosystem I in Spinacia oleracea (spinach) leaves chloroplasts assessed as effect on partial reaction from PMS reduced with ascorbate to MV using KCN treated thylakoids. In short, it runs like this:
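Chloroplasts were held in basal medium with 30 mM KCN for 60 min at 4 °C in the dark to release plastocyanin. They were then diluted in sucrose/30 mM HEPES-NaOH pH 7.2/2 mM MgCl2, centrifuged 5000g for 2 min and resuspended. Flow from 100 µM PMS/300 µM ascorbate to MV was assayed in basal medium plus 1 µM DBMIB.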

The target of assay [6] is T1, Photosystem I iron-sulfur center (Spinacia oleracea). Description: Inhibition of photosystem I in Spinacia oleracea (spinach) leaves intact chloroplasts assessed as electron transport flow from TMQH2 to MV at 100 uM. On the set-up: scale not given: the % may be the effect or the level left. The method, boiled down: (§2)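 Electron flow from TMQH2 to MV was determined polarographically with a Clark electrode in basal electron transport medium.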

In assay [7] the target is Photosystem II protein D1 (Spinacia oleracea) (UniProt P69560). Description: Inhibition of photosystem II in Spinacia oleracea (spinach) leaves intact chloroplasts assessed as electron transport flow from H2O to DCPIP at 100 uM. On the set-up: scale not given: the % may be the effect or the level left. In short, it runs like this: (§3)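 Uncoupled PSII, water to DCPIP, was followed as DCPIP-supported O2 evolution on a Clark electrode. Medium: basal electron transport medium with 1 µM DBMIB, 100 µM DCPIP, 300 µM K3[Fe(CN)6] and 6 mM NH4Cl, without MV. I50 values were calculated.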

Assay [8] concerns the target T1, Photosystem I iron-sulfur center (Spinacia oleracea). Description: Inhibition of photosystem I in Spinacia oleracea (spinach) leaves intact chloroplasts assessed as electron transport flow from TMQH2 to MV at 50 uM. On the set-up: scale not given: the % may be the effect or the level left. In short, it runs like this: as §2
Assay [9] has the same target. Description: Inhibition of photosystem I in Spinacia oleracea (spinach) leaves intact chloroplasts assessed as electron transport flow from DCPIP to MV at 300 uM. Also on record: scale not given: the % may be the effect or the level left. The method, boiled down: (§4)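 Uncoupled PSI flow, reduced DCPIP to MV, in basal electron transport medium (3 mL). Additions: 10 µM DCMU, 100 µM DCPIP, 300 µM ascorbate and 6 mM NH4Cl. O2 uptake was monitored with a Clark electrode.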

Assay [10] relates to Spinacia oleracea. Kind of assay: Inhibition of ATP synthesis in Spinacia oleracea (spinach) leaves intact chloroplasts. The class given is functional. Particulars: read-out: I50.
Assay [11] deals with T1, Photosystem I iron-sulfur center (Spinacia oleracea). Kind of assay: Inhibition of photosystem I in Spinacia oleracea (spinach) leaves intact chloroplasts assessed as electron transport flow from DCPIP to MV at 200 uM. On the set-up: scale not given: the % may be the effect or the level left. In short, it runs like this:
as §4

Assay [12] has as its system Spinacia oleracea. Kind of assay: Inhibition of uncoupled electron transport flow in Spinacia oleracea (spinach) leaves intact chloroplasts at 300 uM. The class given is functional.
In assay [13] the target is Photosystem II protein D1 (Spinacia oleracea) (UniProt P69560). Kind of assay: Inhibition of photosystem II in Spinacia oleracea (spinach) leaves intact chloroplasts assessed as electron transport flow from H2O to DCPIP at 50 uM. On the set-up: scale not given: the % may be the effect or the level left. In short, it runs like this:
as §3

Assay [14] deals with T1, Photosystem I iron-sulfur center (Spinacia oleracea). Kind of assay: Inhibition of photosystem I in Spinacia oleracea (spinach) leaves intact chloroplasts assessed as electron transport flow from TMQH2 to MV at 200 uM. On the set-up: scale not given: the % may be the effect or the level left. In short, it runs like this: as §2
The subject of assay [15] is Spinacia oleracea. Kind of assay: Inhibition of thylakoid membrane bound Magnesium-transporting Mg2+ ATPase in Spinacia oleracea (spinach) leaves chloroplasts assessed as enzyme activity at 200 uM. Also on record: scale not given: the % may be the effect or the level left. The method, boiled down:
as §1

Assay [16] deals with T1, Photosystem I iron-sulfur center (Spinacia oleracea). Kind of assay: Inhibition of photosystem I in Spinacia oleracea (spinach) leaves intact chloroplasts assessed as electron transport flow from TMQH2 to MV at 300 uM. On the set-up: scale not given: the % may be the effect or the level left. In short, it runs like this:
as §2

The target of assay [17] is Photosystem II protein D1 (Spinacia oleracea) (UniProt P69560). Description: Inhibition of photosystem II in Spinacia oleracea (spinach) leaves intact chloroplasts assessed as electron transport flow from H2O to DCPIP at 300 uM. Also on record: scale not given: the % may be the effect or the level left. In short, it runs like this: as §3
The test system of assay [18] is Spinacia oleracea. Kind of assay: Inhibition of thylakoid membrane bound Magnesium-transporting Mg2+ ATPase in Spinacia oleracea (spinach) leaves chloroplasts assessed as enzyme activity at 100 uM. Also on record: scale not given: the % may be the effect or the level left. In short, it runs like this: as §1
Assay [19] relates to Spinacia oleracea. Description: Inhibition of thylakoid membrane bound Magnesium-transporting Mg2+ ATPase in Spinacia oleracea (spinach) leaves chloroplasts assessed as enzyme activity at 300 uM. Also on record: scale not given: the % may be the effect or the level left. The method, boiled down:
as §1

Assay [20] deals with T1, Photosystem I iron-sulfur center (Spinacia oleracea). Description: Inhibition of photosystem I in Spinacia oleracea (spinach) leaves intact chloroplasts assessed as electron transport flow from DCPIP to MV at 50 uM. Also on record: scale not given: the % may be the effect or the level left. In short, it runs like this: as §4
For assay [21] the target is unchanged. Description: Inhibition of photosystem I in Spinacia oleracea (spinach) leaves intact chloroplasts assessed as electron transport flow from DCPIP to MV at 100 uM. On the set-up: scale not given: the % may be the effect or the level left. The method, boiled down: as §4
In assay [22] the target is Photosystem II protein D1 (Spinacia oleracea) (UniProt P69560). Description: Inhibition of photosystem II in Spinacia oleracea (spinach) leaves intact chloroplasts assessed as electron transport flow from H2O to DCPIP at 200 uM. On the set-up: scale not given: the % may be the effect or the level left. The method, boiled down:
as §3

The target is the same in assay [23]. Kind of assay: Inhibition of photosystem II in Spinacia oleracea (spinach) leaves intact chloroplasts assessed as electron transport flow from DPC to DCPIP at 200 uM. Also on record: scale not given: the % may be the effect or the level left. The method, boiled down:
(§5)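 Thylakoids (45 µg Chl) were pretreated with 0.8 M Tris pH 8.0 for 30 min at 4 °C, centrifuged 5000g for 2 min and resuspended in reaction medium. Electron flow from DPC to DCPIP was read spectrophotometrically at 600 nm, with DCPIP reduction quantified by its molar extinction coefficient. I50 values were calculated.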

The target is the same in assay [24]. Description: Inhibition of photosystem II in Spinacia oleracea (spinach) leaves intact chloroplasts assessed as electron transport flow from H2O to SiMo at 300 uM. Also on record: scale not given: the % may be the effect or the level left. The method, boiled down: (§6)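 Uncoupled partial PSII reaction, water to silicomolybdate, measured by Clark electrode O2 evolution. Basal medium (sorbitol/KCl/MgCl2/KCN/30 mM tricine pH 8) was supplemented with 200 µM SiMo, 10 µM DCMU and 6 mM NH4Cl, without MV. I50 values were calculated.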

Assay [25] shares this target. Description: Inhibition of photosystem II in Spinacia oleracea (spinach) leaves intact chloroplasts assessed as electron transport flow from DPC to DCPIP at 100 uM. Also on record: scale not given: the % may be the effect or the level left. In short, it runs like this: as §5
Assay [26] relates to Spinacia oleracea. Description: Inhibition of basal electron transport flow in Spinacia oleracea (spinach) leaves intact chloroplasts at 88 uM. The class given is functional.
The test system of assay [27] is Spinacia oleracea. Description: Inhibition of uncoupled electron transport flow in Spinacia oleracea (spinach) leaves intact chloroplasts. The class given is functional. Particulars: read-out: I50.
Assay [28] has as its target Photosystem II protein D1 (Spinacia oleracea) (UniProt P69560). Kind of assay: Inhibition of photosystem II in Spinacia oleracea (spinach) leaves intact chloroplasts assessed as electron transport flow from H2O to SiMo at 200 uM. Also on record: scale not given: the % may be the effect or the level left. The method, boiled down:
as §6

The target is the same in assay [29]. Description: Inhibition of photosystem II in freshly lysed Spinacia oleracea (spinach) leaves chloroplasts assessed as induction of loss of reactions centers capacity to capture excitons at 300 to 900 uM. The method, boiled down:
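JIP-test on Chl a fluorescence transients of freshly lysed spinach chloroplasts, dark-adapted 5 min at 20 µg/mL Chl. Measured at room temperature with a Handy PEA at 300, 600 and 900 µM. Parameters such as […] VJ were derived from the curves and expressed relative to control (%). Results are the average of three replicates.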

The target is the same in assay [30]. Description: Inhibition of photosystem II in Spinacia oleracea (spinach) leaves intact chloroplasts assessed as electron transport flow from DPC to DCPIP at 300 uM. On the set-up: scale not given: the % may be the effect or the level left. The method, boiled down: as §5
Assay [31] has the same target. Kind of assay: Inhibition of photosystem II in Spinacia oleracea (spinach) leaves intact chloroplasts assessed as electron transport flow from H2O to SiMo at 100 uM. Also on record: scale not given: the % may be the effect or the level left. In short, it runs like this: as §6

For `CN(C)C(=O)Nc1ccc(Cl)c(Cl)c1`, in the assay on Spinacia oleracea [1], the result was Active.
With `Cl.N`, the results for the Activity in the assay with Spinacia oleracea [2], in the assay with Spinacia oleracea [3] and in the assay with Spinacia oleracea [4] were 240%, 124% and 206%, respectively.
The inhibition is the relative decrease from the control value, in per cent. Regarding `O=C1CC(c2ccc(O)c(-c3c(O)cc4oc(-c5ccc(O)cc5)cc(=O)c4c3O)c2)Oc2cc(O)cc(O)c21` (stereo not drawn) [2,3-DIHYDROROBUSTAFLAVONE], the inhibition entry in [5] was “inactive”. The Activity turned out to be 98% in assay [6]; 100% in [7]; 100% in assay [8]; 71% in [9]; 71% in [11]; 100% in [13]. In addition, the Activity in assay [14] turned out to be 74%; in the assay with Spinacia oleracea [15], 47%; in assay [16], 72%; in [17], 100%; with Spinacia oleracea [18], 53%; in the assay with Spinacia oleracea [19] it was 34%. Moreover, the Activity came out at 96% in [20], 74% in [21] and 100% in assay [22]. Besides, the IC50 in the assay on Spinacia oleracea [10] was determined as 39 µM. The molecule also yielded an Inhibition % with Spinacia oleracea [12] of 32%.
For the molecule `O=c1cc(-c2ccc(O)c(-c3c(O)cc4oc(-c5ccc(O)cc5)cc(=O)c4c3O)c2)oc2cc(O)cc(O)c12` [ROBUSTAFLAVONE], the Activity was 35% in [23]; 100% in assay [6]; 57% in assay [7]; 50% in assay [24]; 100% in assay [9]; 100% in [11]. The Activity in [25] is 89%; in assay [14] it was 100%; with Spinacia oleracea [15], 76%; in assay [16], 100%; in assay [17], 29%; in [28], 50%. Moreover, the Activity was determined as 76% in the assay with Spinacia oleracea [18]; 76% in the assay with Spinacia oleracea [19]; 9% in assay [30]; 100% in [21]; 43% in [22]; 100% in assay [31]. Also, the values for the IC50 in the assay on Spinacia oleracea [10] and with Spinacia oleracea [27] were 44 µM and 88 µM, respectively. The inhibition in the assay with Spinacia oleracea [26] was 22%. Moreover, in assay [29], the inhibition result is “Active”.
With `COc1cc(O)cc2c1C(=O)CC(c1ccc(O)c(-c3c(O)cc4oc(-c5ccc(O)cc5)cc(=O)c4c3O)c1)O2` (stereo not drawn), the Activity in assay [6] is 100%; in [7] it was 100%; in [9] it was 100%; in assay [11] it was 100%; in assay [14] it was 100%; in the assay with Spinacia oleracea [15] it was 44%. Further, the Activity in assay [16] was 100%; in assay [17], 100%; in the assay on Spinacia oleracea [18], 63%; in the assay on Spinacia oleracea [19], 20%; in [21], 100%; in [22], 100%. Also, the IC50 with Spinacia oleracea [10] amounted to 79 µM. Also, the Inhibition % in the assay on Spinacia oleracea [12] was found to be 25%.
